Legend:
[1] = Compound was evaluated for rate of clearance by using IPRL (Isolated Perfused Rat Liver); format: ADME
Integrin alpha-4/beta-1 [2] = biological target: T1, Integrin alpha-4/beta-1 (Homo sapiens, UniProt P05556+P13612); experiment: Inhibition of VLA-4 from HL60 lysate in a protein-based ligand binding assay.
Method in brief: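 Compounds titrated into two-domain VCAM-Fc-Ig solution, then added to VLA-4-coated wells; TBS, 1% BSA, 1 mM MnCl2, 0.1% Tween, 2 h room temperature. After washing, bound VCAM detected with peroxidase-coupled anti-human Fc.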

Integrin alpha-4/beta-1 [3] = biological target: T1, Integrin alpha-4/beta-1; experiment: Inhibition of VLA-4 expressed in Jurkat cell line, in a cell-based adhesion assay.
Method in brief: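 VLA-4-expressing Jurkat cells incubated 30 min at 37 °C with test compound on plates carrying human two-domain VCAM-1-Fc captured by anti-human Fc; after washing, adherent cells stained with Rose Bengal.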

T1 sequence (P05556 whole entry): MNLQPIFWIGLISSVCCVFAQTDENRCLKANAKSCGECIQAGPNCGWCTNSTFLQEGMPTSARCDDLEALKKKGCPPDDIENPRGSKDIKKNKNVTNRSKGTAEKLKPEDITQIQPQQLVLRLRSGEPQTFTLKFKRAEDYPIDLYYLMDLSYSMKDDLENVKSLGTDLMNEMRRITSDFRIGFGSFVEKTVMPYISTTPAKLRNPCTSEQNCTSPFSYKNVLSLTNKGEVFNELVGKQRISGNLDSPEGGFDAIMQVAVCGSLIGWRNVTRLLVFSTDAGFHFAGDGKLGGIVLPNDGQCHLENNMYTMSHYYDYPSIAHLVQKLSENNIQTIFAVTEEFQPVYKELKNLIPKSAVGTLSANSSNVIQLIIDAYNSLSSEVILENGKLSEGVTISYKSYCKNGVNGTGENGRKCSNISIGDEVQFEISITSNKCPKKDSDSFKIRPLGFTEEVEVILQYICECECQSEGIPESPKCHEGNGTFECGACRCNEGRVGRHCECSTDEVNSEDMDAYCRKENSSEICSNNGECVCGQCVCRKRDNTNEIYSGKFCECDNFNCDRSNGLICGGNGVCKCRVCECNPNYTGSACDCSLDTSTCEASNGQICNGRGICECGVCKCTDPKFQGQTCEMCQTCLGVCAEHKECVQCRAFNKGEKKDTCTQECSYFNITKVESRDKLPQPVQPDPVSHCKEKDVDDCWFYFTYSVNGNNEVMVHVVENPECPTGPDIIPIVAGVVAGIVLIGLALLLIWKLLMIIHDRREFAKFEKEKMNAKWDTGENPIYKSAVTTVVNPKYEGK
T1 sequence (P13612 whole entry): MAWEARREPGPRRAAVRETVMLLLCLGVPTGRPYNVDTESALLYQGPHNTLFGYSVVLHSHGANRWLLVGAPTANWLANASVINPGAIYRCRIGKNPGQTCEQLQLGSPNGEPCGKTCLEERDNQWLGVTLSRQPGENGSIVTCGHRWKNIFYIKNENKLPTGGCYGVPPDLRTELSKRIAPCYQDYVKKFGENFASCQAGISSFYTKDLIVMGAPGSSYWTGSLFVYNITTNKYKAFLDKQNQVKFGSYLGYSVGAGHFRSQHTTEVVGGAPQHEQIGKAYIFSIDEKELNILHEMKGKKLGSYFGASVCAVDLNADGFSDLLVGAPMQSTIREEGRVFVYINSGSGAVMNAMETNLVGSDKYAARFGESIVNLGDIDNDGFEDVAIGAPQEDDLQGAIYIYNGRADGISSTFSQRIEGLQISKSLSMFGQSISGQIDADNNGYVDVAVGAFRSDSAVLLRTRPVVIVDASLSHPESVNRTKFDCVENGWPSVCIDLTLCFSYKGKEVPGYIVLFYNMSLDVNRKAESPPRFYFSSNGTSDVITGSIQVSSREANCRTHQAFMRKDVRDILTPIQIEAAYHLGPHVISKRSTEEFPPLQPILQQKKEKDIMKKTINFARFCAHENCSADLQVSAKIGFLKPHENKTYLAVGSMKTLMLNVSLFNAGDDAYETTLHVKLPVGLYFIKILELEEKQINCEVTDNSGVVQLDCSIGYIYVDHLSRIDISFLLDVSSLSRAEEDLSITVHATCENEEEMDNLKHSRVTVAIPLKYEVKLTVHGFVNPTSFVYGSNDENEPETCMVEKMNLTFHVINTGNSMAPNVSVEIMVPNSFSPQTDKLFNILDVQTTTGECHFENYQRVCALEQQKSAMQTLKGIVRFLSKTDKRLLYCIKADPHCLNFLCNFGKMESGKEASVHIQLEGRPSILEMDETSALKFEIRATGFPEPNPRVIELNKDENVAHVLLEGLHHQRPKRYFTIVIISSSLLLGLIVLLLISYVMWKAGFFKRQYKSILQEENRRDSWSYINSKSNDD

SMILES | k el [1] [s⁻¹] | IC50 (Integrin alpha-4/beta-1 [2]) [µM] | IC50 (Integrin alpha-4/beta-1 [3]) [µM]
COc1nc(N[C@@H](Cc2ccc(NC(=O)c3c(Cl)cncc3Cl)cc2)C(=O)O)nc(N(C)C)n1 | 0.000306 | 0.016 | 0.59
CCCOc1nc(N[C@@H](Cc2ccc(NC(=O)c3c(Cl)cncc3Cl)cc2)C(=O)O)nc(OCCC)n1 | 5.56e-05 | 0.05 | 0.74
COc1nc(N[C@@H](Cc2ccc(OCc3c(Cl)cccc3Cl)cc2)C(=O)O)nc(OC)n1 | 0.000611 | 1.5 | 
COc1nc(N[C@@H](Cc2ccc(NC(=O)c3c(Cl)cncc3Cl)cc2)C(=O)O)nc(N2CCOCC2)n1 |  | 0.014 | 0.51
COc1nc(N[C@@H](Cc2ccc(NC(=O)c3c(Cl)cccc3Cl)cc2)C(=O)O)nc(OC)n1 | 0.000194 | 0.03 | 4
O=C(Nc1ccc(C[C@H](NC(=O)c2c(Cl)cncc2Cl)C(=O)O)cc1)c1c(Cl)cncc1Cl | 0.00108 | 0.0009 | 0.0005
CC(=O)N1CSC[C@@H]1C(=O)N[C@@H](Cc1ccc(NC(=O)c2c(Cl)cncc2Cl)cc1)C(=O)O | 0.00103 | 0.0006 | 0.0005
O=C(Nc1ccc(C[C@H](Nc2cc(Cl)ncn2)C(=O)O)cc1)c1c(Cl)cncc1Cl | 0.000583 |  | 
O=C(Nc1ccc(C[C@H](Nc2ccc([N+](=O)[O-])cn2)C(=O)O)cc1)c1c(Cl)cncc1Cl | 0.000278 |  | 
COc1nc(N[C@@H](Cc2ccc(NC(=O)c3c(Cl)cncc3Cl)cc2)C(=O)O)nc(N2CCNCC2)n1 | 0.000583 | 0.025 | 1
COc1nc(N[C@@H](Cc2ccc(N(C)C(=O)c3c(Cl)cncc3Cl)cc2)C(=O)O)nc(OC)n1 |  | 5.5 | 
COc1nc(N[C@@H](Cc2ccc(NC(=O)c3c(Cl)cncc3Cl)cc2)C(=O)O)nc(OC)n1 | 0.000306 | 0.008 | 0.9
COc1nc(NCCO)nc(N[C@@H](Cc2ccc(NC(=O)c3c(Cl)cncc3Cl)cc2)C(=O)O)n1 | 0.0005 | 0.007 | 0.32
COc1nc(N[C@@H](Cc2ccc(NC(=O)c3c(Cl)cncc3Cl)cc2)C(=O)O)nc(Oc2ccccc2)n1 | 0.000167 | 0.03 | 0.32
CCN(CC)c1nc(N[C@@H](Cc2ccc(NC(=O)c3c(Cl)cncc3Cl)cc2)C(=O)O)nc(OC)n1 |  | 0.07 | 1.62
COc1nc(N[C@@H](Cc2ccc(NC(=O)c3c(F)cccc3C(F)(F)F)cc2)C(=O)O)nc(OC)n1 | 0.000167 | 0.05 | 4.6
COc1nc(N[C@@H](Cc2ccc(NC(=O)c3c(Cl)cncc3Cl)cc2)C(=O)O)nc(N2CCC(C(=O)O)CC2)n1 | 0.000583 | 0.006 | 0.24
CCCOc1nc(N[C@@H](Cc2ccc(NC(=O)c3c(Cl)cncc3Cl)cc2)C(=O)O)nc(OC)n1 | 0.000639 | 0.045 | 0.3
CCCNc1nc(N[C@@H](Cc2ccc(NC(=O)c3c(Cl)cncc3Cl)cc2)C(=O)O)nc(OC)n1 | 0.000667 | 0.025 | 0.74

— ChEMBL document CHEMBL1135143, “Discovery and evaluation of N-(triazin-1,3,5-yl) phenylalanine derivatives as VLA-4 integrin antagonists” (Bioorg Med Chem Lett, 2002)
